Measurements published in ChEMBL document CHEMBL4680172, “Synthesis and biological evaluation of coumarin derivatives as α-glucosidase inhibitors” (Eur J Med Chem, 2020).
Calls of active or inactive are those of the source. The calls are words filed in the database; no cut-off is given here.

Assays:
[1] = system: Saccharomyces cerevisiae; experiment: Inhibition of Saccharomyces cerevisiae alpha-glucosidase at 100 uM using PNPG as substrate preincubated for 10 mins followed by substrate addition measured after 30 mins relative to control; conditions: time 40.0 min
Method in brief: (§1)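 Enzyme 0.1 U/mL final in 0.1 M potassium phosphate, pH 6.8, with compound added from DMSO; 10 min at 37 ℃, then PNPG at 1 mmol/L final, another 30 min at 37 ℃. Absorbance read at 405 nm against a no-compound control. Line 1 screened at a single 100 µM; IC50 from the %inhibition–concentration plot. Duplicates, means taken.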

[2] = Inhibition of Saccharomyces cerevisiae alpha-glucosidase using PNPG as substrate preincubated for 10 mins followed by substrate addition measured after 30 mins; method in brief: as §1
[3] = system: Saccharomyces cerevisiae; experiment: Mixed type inhibition of Saccharomyces cerevisiae alpha-glucosidase assessed as equilibrium constant for enzyme substrate complex using varying level of PNPG as substrate by Lineweaver-Burk double reciprocal plot analysis
Method in brief: (§2)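 Run as the PNPG/phosphate pH 6.8, 37 ℃, 405 nm assay, but with compound concentration varied together with either PNPG or enzyme level. Lineweaver-Burk plots were made. KI (free enzyme) and KIS (enzyme–substrate complex) were taken from apparent Km/Vmax and 1/Vmax plotted against inhibitor concentration.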

[4] = system: Saccharomyces cerevisiae; experiment: Mixed type inhibition of Saccharomyces cerevisiae alpha-glucosidase assessed as equilibrium constant for free enzyme using varying level of PNPG as substrate by Lineweaver-Burk double reciprocal plot analysis; method in brief: as §2
[5] = system: Saccharomyces cerevisiae; experiment: Reversible inhibition of Saccharomyces cerevisiae alpha-glucosidase
Method in brief: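 Rate (ΔOD/min) was plotted against α-glucosidase concentration at several fixed inhibitor levels, 0–35 µM. Conditions otherwise as in the PNPG 405 nm assay at pH 6.8 and 37 ℃.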

| SMILES | inhibition [1] [%] | IC50 [2] [µM] | Ke [3] [µM] | Ke [4] [µM] | inhibition [5] |
| --- | --- | --- | --- | --- | --- |
| Cc1ccc(/C=C/C(=O)Oc2ccc3ccc(=O)oc3c2)cc1 | 54.7 | 94.5 |  |  |  |
| O=C(/C=C/c1ccccc1)Oc1cc(=O)oc2ccccc12 | 83.5 | 19.6 | 13 | 27.4 | Active |
| O=C(/C=C/c1ccc(O)cc1)Oc1cc(=O)oc2ccccc12 | 33.2 | > 100 |  |  |  |
| O=C(/C=C/c1ccc(Cl)cc1)Oc1cc(=O)oc2ccccc12 | 33.1 | > 100 |  |  |  |
| O=C(O)/C=C/c1ccccc1 [CINNAMIC ACID] |  | 15000 |  |  |  |
| O=C(/C=C/c1ccc(F)cc1)Oc1ccc2ccc(=O)oc2c1 | 26.2 | > 100 |  |  |  |
| O=C(/C=C/c1ccc(C(F)(F)F)cc1)Oc1ccc2ccc(=O)oc2c1 | 38.2 | > 100 |  |  |  |
| O=C(/C=C/c1ccc(Br)cc1)Oc1cc(=O)oc2ccccc12 | 61 | 69.3 |  |  |  |
| COc1cc(/C=C/C(=O)Oc2ccc3ccc(=O)oc3c2)ccc1O | 20.3 | > 100 |  |  |  |
| O=C(/C=C/c1ccccc1)Oc1ccc2ccc(=O)oc2c1 [7-CINNAMOYLOXYCOUMARIN] | 45.6 | > 100 |  |  |  |
| Cc1ccc(/C=C/C(=O)Oc2cc(=O)oc3ccccc23)cc1 | 89.9 | 13 | 13.7 | 27 | Active |
| COc1cc(/C=C/C(=O)Oc2cc(=O)oc3ccccc23)ccc1O | 19.5 | > 100 |  |  |  |
| O=C(/C=C/c1ccc(O)cc1)Oc1ccc2ccc(=O)oc2c1 | 13.1 | > 100 |  |  |  |
| O=C(/C=C/c1ccc(F)cc1)Oc1cc(=O)oc2ccccc12 | 68.5 | 41.7 |  |  |  |
| O=C(/C=C/c1ccc(Br)cc1)Oc1ccc2ccc(=O)oc2c1 | 30.1 | > 100 |  |  |  |
| COc1ccc(/C=C/C(=O)Oc2ccc3ccc(=O)oc3c2)cc1 | 20.2 | > 100 |  |  |  |
| COc1ccc(/C=C/C(=O)Oc2cc(=O)oc3ccccc23)cc1 | 73.2 | 36.9 |  |  |  |
| O=C(/C=C/c1ccc(Cl)cc1)Oc1ccc2ccc(=O)oc2c1 | 29.9 | > 100 |  |  |  |
| O=c1ccc2ccc(O)cc2o1 [UMBELLIFERONE] |  | 9000 |  |  |  |
| C[C@H]1[C@H](C)CC[C@]2(C(=O)O)CC[C@]3(C)C(=CC[C@@H]4[C@@]5(C)CC[C@H](O)C(C)(C)[C@@H]5CC[C@]43C)[C@H]12 [URSOLIC ACID] |  | 11.4 |  |  |  |
| O=C(/C=C/c1ccc(C(F)(F)F)cc1)Oc1cc(=O)oc2ccccc12 | 41.9 | > 100 |  |  |  |
